# Results pooled from the literature.
# Lines come from different studies, so protocols differ.
# Observed: cell growth or viability
SMILES,cell line,technique,tested at,time,quantity,value
O=C1c2ccccc2-c2c3c(cc4ccnc1c24)OCO3,MOLT-3,XTT,,75 h,IC50,7900 nM
CC[C@H](C)[C@@H]([C@@H](CC(=O)N1CCC[C@H]1[C@H](OC)[C@@H](C)C(=O)N[C@H](C)[C@@H](O)c1ccccc1)OC)N(C)C(=O)[C@@H](NC(=O)[C@@H](NC)C(C)C)C(C)C,L02,CCK-8,,,IC50,25.3 nM
CCOc1ccccc1-n1c(CN2CCNCC2)nc2ccc(F)cc2c1=O,PANC-1,ATP luminescence,,72 h,IC50,40 nM
COc1cnc(OC)n2nc(NS(=O)(=O)c3c(OCC(F)F)cccc3C(F)(F)F)nc12,L02,CCK-8,1.56 µM,72 h,inhibition,0%
N.N.[Cl][Pt][Cl],REH,ATP luminescence,,72 h,IC50,780 nM
O=C(NCc1ccccc1)c1cn(Cc2ccc(C(F)(F)F)cc2)c2ccc(Oc3ccccc3)cc2c1=O,HCC1419,,,72 h,CC50,> 50000 nM
Cc1ncsc1-c1ccc([C@H](C)NC(=O)[C@@H]2C[C@@H](O)CN2C(=O)[C@@H](c2cc(N3CCC(CN4CCC(OC5CC(Oc6cc(N7C8CCC7CN(c7cc(-c9ccccc9O)nnc7N)C8)ccn6)C5)CC4)CC3)no2)C(C)C)cc1 (some centres unmarked),NCI-H1944,ATP luminescence,,7 days,IC50,20.3 nM
CC[C@@]1(O)C(=O)OCc2c1cc1n(c2=O)Cc2cc3ccccc3nc2-1,PANC-1,SRB,,48 h,IC50,157 nM
